Columns and labels:
Type in all cases: functional
Details in all cases: read-out: GI
Penicillium citrinum [1] = test: Growth inhibition of Penicillium citrinum at 1000 ppm after 96 hr by poisoned food technique
Method in brief: (§1)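 Poisoned food technique in vitro: test compound mixed into Czapek's agar at 1000, 100 or 10 ppm, then Fusarium oxysporum or Penicillium citrinum grown on the medium. Growth inhibition was scored following previously described methods.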

Fusarium oxysporum [2] = test: Growth inhibition of Fusarium oxysporum at 100 ppm after 96 hr by poisoned food technique; method in brief: as §1
Penicillium citrinum [3] = test: Growth inhibition of Penicillium citrinum at 100 ppm after 96 hr by poisoned food technique; method in brief: as §1
Fusarium oxysporum [4] = test: Growth inhibition of Fusarium oxysporum at 1000 ppm after 96 hr by poisoned food technique; method in brief: as §1
Fusarium oxysporum [5] = test: Growth inhibition of Fusarium oxysporum at 10 ppm after 96 hr by poisoned food technique; method in brief: as §1
Penicillium citrinum [6] = test: Growth inhibition of Penicillium citrinum at 10 ppm after 96 hr by poisoned food technique; method in brief: as §1

SMILES	inhibition of growth at 1000 ppm (Penicillium citrinum [1]) [%]	inhibition of growth at 100 ppm (Fusarium oxysporum [2]) [%]	inhibition of growth at 100 ppm (Penicillium citrinum [3]) [%]	inhibition of growth at 1000 ppm (Fusarium oxysporum [4]) [%]	inhibition of growth at 10 ppm (Fusarium oxysporum [5]) [%]	inhibition of growth at 10 ppm (Penicillium citrinum [6]) [%]
COc1ccc([C@@H]2S[C@@H](C)C(=O)N2c2ccc(CCc3ccc(N4C(=O)[C@H](C)S[C@H]4c4ccc(OC)c(OC)c4)cc3)cc2)cc1OC	63	58	55	71	51	46
C[C@@H]1S[C@@H](c2ccc(Cl)cc2)N(c2ccc(CCc3ccc(N4C(=O)[C@H](C)S[C@H]4c4ccc(Cl)cc4)cc3)cc2)C1=O	68	65	42	75	40	30
COc1ccc([C@@H]2S[C@@H](C)C(=O)N2c2ccc(CCc3ccc(N4C(=O)[C@H](C)S[C@H]4c4ccc(OC)cc4)cc3)cc2)cc1	88	62	69	85	41	45
O=C1CS[C@@H](c2ccccc2O)N1c1ccc(CCc2ccc(N3C(=O)CS[C@H]3c3ccccc3O)cc2)cc1	67	50	40	61	39	25
Oc1ccccc1/C=N/c1ccc(CCc2ccc(/N=C/c3ccccc3O)cc2)cc1	50	53	33	62	25	23
O=C1CS[C@@H](c2ccc(Cl)cc2)N1c1ccc(CCc2ccc(N3C(=O)CS[C@H]3c3ccc(Cl)cc3)cc2)cc1	87	43	33	82	15	8
COc1ccc([C@@H]2SCC(=O)N2c2ccc(CCc3ccc(N4C(=O)CS[C@H]4c4ccc(OC)c(OC)c4)cc3)cc2)cc1OC	67	26	50	38	24	26
COc1cc([C@@H]2S[C@@H](C)C(=O)N2c2ccc(CCc3ccc(N4C(=O)[C@H](C)S[C@H]4c4ccc(O)c(OC)c4)cc3)cc2)ccc1O	87	85	58	91	76	45
COc1ccc(/C=N/c2ccc(CCc3ccc(/N=C/c4ccc(OC)c(OC)c4)cc3)cc2)cc1OC	42	43	27	55	31	19
COc1ccc(/C=N/c2ccc(CCc3ccc(/N=C/c4ccc(OC)cc4)cc3)cc2)cc1	58	36	44	46	29	21
O=C1CS[C@@H](c2ccccc2)N1c1ccc(CCc2ccc(N3C(=O)CS[C@H]3c3ccccc3)cc2)cc1	51	30	20	55	12	10
C[C@@H]1S[C@@H](c2ccccc2)N(c2ccc(CCc3ccc(N4C(=O)[C@H](C)S[C@H]4c4ccccc4)cc3)cc2)C1=O	100	81	79	100	59	53
C[C@@H]1S[C@@H](c2ccccc2O)N(c2ccc(CCc3ccc(N4C(=O)[C@H](C)S[C@H]4c4ccccc4O)cc3)cc2)C1=O	78	71	65	88	30	37
COc1ccc([C@@H]2SCC(=O)N2c2ccc(CCc3ccc(N4C(=O)CS[C@H]4c4ccc(OC)cc4)cc3)cc2)cc1	46	50	32	61	24	17
C(=N\c1ccc(CCc2ccc(/N=C/c3ccccc3)cc2)cc1)/c1ccccc1	56	24	20	50	9	13
Clc1ccc(/C=N/c2ccc(CCc3ccc(/N=C/c4ccc(Cl)cc4)cc3)cc2)cc1	88	47	30	83	20	15
COc1cc([C@@H]2SCC(=O)N2c2ccc(CCc3ccc(N4C(=O)CS[C@H]4c4ccc(O)c(OC)c4)cc3)cc2)ccc1O	73	65	56	78	40	38
COc1cc(/C=N/c2ccc(CCc3ccc(/N=C/c4ccc(O)c(OC)c4)cc3)cc2)ccc1O	57	47	45	51	48	37

From ChEMBL document CHEMBL3045462, “Synthesis and fungicidal activity of novel 4,4'-bis(2' '-aryl-5' '-methyl/unsubstituted-4' '-oxo-thiazolidin-3' '-yl) bibenzyl” (2003)
